# Assay results as given in ChEMBL document CHEMBL1772975, “Novel potent and selective σ ligands: evaluation of their agonist and antagonist properties” (J Med Chem, 2011).
# Active and inactive are the calls of the source. The calls are words filed in the database; no cut-off is given here.
# Assays:
# [1] = Displacement of [3H]DTG from sigma 2 receptor in guinea pig brain membranes after 120 mins; type: cell membranes, Cavia porcellus, Membrane
# [2] = biological target: Sigma non-opioid intracellular receptor 1 (Cavia porcellus, UniProt Q60492); experiment: Displacement of [3H]-(+)-pentazocine from sigma 1 receptor in guinea pig brain membranes after 150 mins; type: cell membranes, Membrane
# Sigma non-opioid intracellular receptor 1, sequence (Q60492 whole entry): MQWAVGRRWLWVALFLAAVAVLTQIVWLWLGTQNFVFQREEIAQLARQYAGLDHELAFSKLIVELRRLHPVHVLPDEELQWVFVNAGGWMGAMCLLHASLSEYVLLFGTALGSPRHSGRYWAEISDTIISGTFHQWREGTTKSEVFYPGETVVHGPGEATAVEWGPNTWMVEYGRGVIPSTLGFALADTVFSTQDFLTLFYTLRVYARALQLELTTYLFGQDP
# [3] = species on record: Cavia porcellus; experiment: Selectivity ratio of Ki for sigma 1 receptor in guinea pig brain membranes to Ki for sigma 2 receptor in guinea pig brain membranes; type: cell membranes
# [4] = biological target: D(2) dopamine receptor (Rattus norvegicus) (UniProt P61169); experiment: Binding affinity to dopamine D2 receptor in rat striatum; type: tissue-based
# D(2) dopamine receptor (Rattus norvegicus), sequence (P61169 whole entry): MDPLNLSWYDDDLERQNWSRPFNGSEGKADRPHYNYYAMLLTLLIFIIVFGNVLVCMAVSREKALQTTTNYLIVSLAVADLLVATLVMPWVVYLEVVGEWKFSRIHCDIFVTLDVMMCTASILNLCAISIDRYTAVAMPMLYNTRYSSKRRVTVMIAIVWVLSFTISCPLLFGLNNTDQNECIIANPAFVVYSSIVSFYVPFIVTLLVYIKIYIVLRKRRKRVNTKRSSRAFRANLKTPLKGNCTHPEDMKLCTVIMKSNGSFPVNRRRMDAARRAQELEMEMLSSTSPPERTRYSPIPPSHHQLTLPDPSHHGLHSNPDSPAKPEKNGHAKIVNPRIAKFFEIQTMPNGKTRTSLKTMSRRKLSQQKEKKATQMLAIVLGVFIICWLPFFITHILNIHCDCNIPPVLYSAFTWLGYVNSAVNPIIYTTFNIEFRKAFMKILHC
# [5] = biological target: 5-hydroxytryptamine receptor 2A (Rattus norvegicus) (UniProt P14842); experiment: Binding affinity to 5-HT2A receptor in rat cortex; type: tissue-based
# 5-hydroxytryptamine receptor 2A (Rattus norvegicus), sequence (P14842 whole entry): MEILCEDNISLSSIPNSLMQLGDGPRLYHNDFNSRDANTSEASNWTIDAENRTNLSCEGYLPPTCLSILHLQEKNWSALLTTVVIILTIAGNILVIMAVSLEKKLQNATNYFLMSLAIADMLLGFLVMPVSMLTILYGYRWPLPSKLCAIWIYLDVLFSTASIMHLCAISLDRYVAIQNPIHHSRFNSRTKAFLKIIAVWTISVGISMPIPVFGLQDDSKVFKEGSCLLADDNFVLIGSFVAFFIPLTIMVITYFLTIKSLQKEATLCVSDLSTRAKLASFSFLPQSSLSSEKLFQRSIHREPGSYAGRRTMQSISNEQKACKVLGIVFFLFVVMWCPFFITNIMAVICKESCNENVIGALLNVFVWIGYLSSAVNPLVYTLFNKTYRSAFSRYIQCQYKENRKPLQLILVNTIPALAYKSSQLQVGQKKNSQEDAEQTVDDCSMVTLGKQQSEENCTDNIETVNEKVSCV
# [6] = biological target: D(3) dopamine receptor (Rattus norvegicus) (UniProt P19020); experiment: Binding affinity to dopamine D3 receptor in rat olfactory tubercle; type: tissue-based
# D(3) dopamine receptor (Rattus norvegicus), sequence (P19020 whole entry): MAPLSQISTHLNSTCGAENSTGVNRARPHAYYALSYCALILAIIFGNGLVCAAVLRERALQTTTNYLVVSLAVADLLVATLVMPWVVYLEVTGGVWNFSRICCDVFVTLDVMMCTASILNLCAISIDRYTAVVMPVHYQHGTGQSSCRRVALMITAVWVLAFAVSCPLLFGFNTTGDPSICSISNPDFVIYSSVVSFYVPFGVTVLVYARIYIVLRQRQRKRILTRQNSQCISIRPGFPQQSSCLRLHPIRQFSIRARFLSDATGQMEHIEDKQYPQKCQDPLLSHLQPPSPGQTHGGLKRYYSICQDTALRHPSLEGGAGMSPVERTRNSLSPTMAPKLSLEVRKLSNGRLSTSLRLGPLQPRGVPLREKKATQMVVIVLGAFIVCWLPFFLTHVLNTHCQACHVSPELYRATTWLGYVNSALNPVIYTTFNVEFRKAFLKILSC
# [7] = biological target: D(1A) dopamine receptor (Rattus norvegicus) (UniProt P18901); experiment: Binding affinity to dopamine D1 receptor in rat striatum; type: tissue-based
# D(1A) dopamine receptor (Rattus norvegicus), sequence (P18901 whole entry): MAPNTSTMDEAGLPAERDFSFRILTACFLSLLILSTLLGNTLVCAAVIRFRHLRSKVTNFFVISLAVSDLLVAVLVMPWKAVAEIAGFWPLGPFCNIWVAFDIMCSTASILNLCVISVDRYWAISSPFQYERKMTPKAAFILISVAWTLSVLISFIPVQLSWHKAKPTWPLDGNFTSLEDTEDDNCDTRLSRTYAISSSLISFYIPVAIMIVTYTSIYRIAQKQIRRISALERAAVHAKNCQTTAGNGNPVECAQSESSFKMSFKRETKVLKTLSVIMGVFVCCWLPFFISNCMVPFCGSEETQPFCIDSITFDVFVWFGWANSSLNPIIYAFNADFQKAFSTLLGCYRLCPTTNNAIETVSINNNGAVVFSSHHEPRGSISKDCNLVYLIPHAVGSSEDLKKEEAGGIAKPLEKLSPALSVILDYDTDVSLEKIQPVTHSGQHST
# [8] = biological target: Adrenergic receptor alpha-1 (Rattus norvegicus) (UniProt P15823+P23944+P43140); experiment: Binding affinity to adrenergic alpha1 receptor in rat cortex
# [9] = biological target: Mu-type opioid receptor (Rattus norvegicus) (UniProt P33535); experiment: Displacement of [3H]naloxone from mu opioid receptor in rat brain membranes; type: cell membranes
# Mu-type opioid receptor (Rattus norvegicus), sequence (P33535 whole entry): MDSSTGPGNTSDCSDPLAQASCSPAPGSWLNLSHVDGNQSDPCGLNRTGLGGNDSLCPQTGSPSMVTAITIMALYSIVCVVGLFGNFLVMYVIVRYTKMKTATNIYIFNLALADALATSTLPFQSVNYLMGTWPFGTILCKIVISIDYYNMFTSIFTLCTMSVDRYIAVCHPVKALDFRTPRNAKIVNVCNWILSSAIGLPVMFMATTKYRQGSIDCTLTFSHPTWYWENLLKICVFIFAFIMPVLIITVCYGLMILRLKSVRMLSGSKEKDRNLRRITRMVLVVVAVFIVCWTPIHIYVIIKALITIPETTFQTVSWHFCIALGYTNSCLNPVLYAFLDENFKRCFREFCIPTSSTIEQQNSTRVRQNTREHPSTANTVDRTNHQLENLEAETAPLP
# [10] = Binding affinity to dopamine D4.2 receptor
# [11] = test system: Rattus norvegicus; experiment: Potentiation of (-)-U50488H-induced antinociceptive activity in Sprague-Dawley rat assessed as mean AUC of thermal-stimulus induced tail flick latency for 60 mins at 1 mg/kg, sc treated 45 mins before (-)-U50488H challenge; type: functional; conditions: route subcutaneous
# Outline: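 Rats were pretreated sc with test compound at 1 mg/kg 45 min before the κ agonist (−)-U50,488H at 5 mg/kg sc. Thermal-stimulus tail flick latency was taken as percent change from basal over 60 min and summarised as MAUC after the last injection. Groups were compared with saline- and U50,488H-only groups, n = 8–10, mean ± SD, p < 0.05.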
# [12] = biological target: Sigma non-opioid intracellular receptor 1 (Cavia porcellus) (UniProt Q60492); experiment: Displacement of [3H]-(+)-pentazocine from sigma 1 receptor in guinea pig brain membranes after 150 mins in presence of 1 mM to 250 uM of phenytoin; type: cell membranes; conditions: Membrane
# Sigma non-opioid intracellular receptor 1 (Cavia porcellus), sequence (Q60492 whole entry): as the sequence (Q60492 whole entry) above
# Outline: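 Guinea pig brain [3H](+)-pentazocine competition binding run without phenytoin and with 250 μM or 1 mM phenytoin. Ki ratios (control/with phenytoin) computed. Hill analysis of competition curves. Cocaine served as the putative σ1 agonist control.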
# [13] = test system: Rattus norvegicus; experiment: Antinociceptive activity in Sprague-Dawley rat assessed as mean AUC of thermal-stimulus induced tail flick latency for 60 mins at 1 mg/kg, sc; type: functional, organism-based; design: dose 1 mg/kg
# Outline: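 Rats given test compound 1 mg/kg sc alone. Tail flick latency to thermal stimulation, expressed as percent change from basal, tracked over a 60 min window. Summarised as mean area under the curve (MAUC) after the last injection. Compared against saline-treated rats, n = 8–10 per group, mean ± SD, significance at p < 0.05.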
# [14] = Partial agonist activity at sigma 2 receptor in guinea pig longitudinal muscle/myenteric plexus assessed as inhibition of electrically-induced contraction; type: functional, Cavia porcellus
# Outline: (§1)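 Guinea pig ileum preparation with sigma-1 receptors desensitized. Electrically evoked contractions recorded in an isolated organ bath; a dose-response curve was built from the inhibition of the evoked contractions.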
# [15] = test system: PC-3; experiment: Antiproliferative activity against human PC3 cells at 100 uM after 48 hrs; type: functional, cell-based
# Outline: (§2)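 LNCaP (hormone-sensitive) and PC3 (hormone-refractory) prostate tumour cells exposed to 100 μM compound for 48 h; antiproliferative effect measured. Haloperidol and haloperidol metabolite II run as references.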
# [16] = Agonist activity at sigma 2 receptor in guinea pig longitudinal muscle/myenteric plexus assessed as inhibition of electrically-induced contraction; type: functional; conditions: Cavia porcellus; outline: as §1
# [17] = test system: LNCaP; experiment: Antiproliferative activity against human LNCAP cells at 100 uM after 48 hrs; type: functional, cell-based; outline: as §2
Compound,Ki [1] [nM],Ki [2] [nM],Ratio Ki [3],other results
O=C(CCCc1ccccc1)OC(CCCN1CCC(O)(c2ccc(Cl)cc2)CC1)c1ccc(F)cc1 (racemic),0.98,5.4,0.18,
COC(=O)[C@]1(c2ccccc2)C[C@@H]1CN1C2C=C(c3ccc(Cl)cc3)CC1CC2 (mixture of isomers),943,397,2.4,
O=C(CCCN1CCC(O)(c2ccc(Cl)cc2)CC1)c1ccc(F)cc1 [HALOPERIDOL],16,,,
COC(=O)[C@@]1(c2ccccc2)C[C@H]1CN1CCC(O)(c2ccccc2)CC1,571,7.01,81.4,Activity [4]: Active; Activity [5]: Active; Activity [6]: Active; Activity [7]: Active; Activity [8]: Active; Activity [9]: Active; Activity [10]: Active; Activity [11]: 118.2%; inhibition [12]: Active; Activity [13]: inactive
COC(=O)[C@H]1[C@@H](OC(=O)c2ccccc2)C[C@@H]2CC[C@H]1N2C,,,,inhibition [12]: inactive
Cc1ccccc1NC(=N)Nc1ccccc1C [DITOLYLGUANIDINE],23,,,
COC(=O)[C@]1(c2ccccc2)C[C@@H]1CN1CCC(O)(c2ccc(Cl)cc2)CC1,21.9,3.95,,inhibition [12]: Active
COC(=O)[C@@]1(c2ccccc2)C[C@H]1CN1CCC(O)(c2ccc(Cl)cc2)CC1,23.4,5.61,,
COC(=O)[C@@]1(c2ccccc2)C[C@H]1CN1[C@@H]2CC[C@H]1C[C@@](O)(c1ccc(Cl)cc1)C2,25.2,520,0.05,Activity [4]: Active; Activity [5]: Active; Alpha max [14]: 0.4; Activity [6]: Active; Activity [15]: Active; Activity [7]: Active; Activity [8]: Active; Activity [9]: Active; Activity [10]: Active; EC50 [16]: 2300 nM; Activity [17]: Active
COC(=O)[C@]1(c2ccccc2)C[C@@H]1CN1CCC(O)(c2ccccc2)CC1,28.2,5.02,5.6,
COC(=O)[C@]1(c2ccccc2)C[C@@H]1CN1[C@@H]2CC[C@H]1C[C@@](O)(c1ccc(Cl)cc1)C2,58.3,44,1.3,
COC(=O)[C@@]1(c2ccccc2)C[C@H]1CN1C2C=C(c3ccc(Cl)cc3)CC1CC2 (mixture of isomers),565,198,2.8,
